From ChEMBL document CHEMBL1138515, “Synthesis and biological characterization of B-ring amino analogues of potent benzothiadiazine hepatitis C virus polymerase inhibitors” (J Med Chem, 2009)

Tested on: not listed separately
Assay: Half life in Sprague-Dawley rat at 5 mg/kg, iv
Type: ADME, organism-based
Set-up: dose 5 mg/kg, route intravenous
Settings: in vivo
Outline: (§1)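 Overnight-fasted Sprague-Dawley rats (n = 3) received a single 5 mg/kg iv or oral dose in DMSO/PEG400 (1:9, v/v). Mean concentrations were fitted multiexponentially. AUC₀₋ₜ was calculated by linear trapezoidal rule and extrapolated to infinity using Cₜ divided by the terminal rate constant.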

In order of falling half-life:
1. Cc1cccc(C)c1CNC1(CCC(C)(C)C)C(=O)C(C2=NS(=O)(=O)c3cc(NS(C)(=O)=O)ccc3N2)=C(O)c2ccccc21 (stereo not drawn)  5 h
2. COc1ccccc1CNC1(CCC(C)(C)C)C(=O)C(C2=NS(=O)(=O)c3cc(NS(C)(=O)=O)ccc3N2)=C(O)c2ccccc21 (stereo not drawn)  3.2 h
3. CC(C)(C)CCC1(NCc2ccccc2N)C(=O)C(C2=NS(=O)(=O)c3cc(NS(C)(=O)=O)ccc3N2)=C(O)c2ccccc21 (stereo not drawn)  2.2 h
4. Cc1cccc(CNC2(CCC(C)(C)C)C(=O)C(C3=NS(=O)(=O)c4cc(NS(C)(=O)=O)ccc4N3)=C(O)c3ccccc32)n1 (stereo not drawn)  1 h
5. Cc1ccc(CNC2(CCC(C)(C)C)C(=O)C(C3=NS(=O)(=O)c4cc(NS(C)(=O)=O)ccc4N3)=C(O)c3ccccc32)cn1 (stereo not drawn)  0.5 h

Tested on: not listed separately
Assay: Inhibition of HCV1a H77 NS5B assessed as [3H]UTP incorporation into RNA by scintillation counting
Set-up: species or system Hepatitis C virus (isolate H77)
Settings: not given
Outline: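 Two-fold serial inhibitor dilutions were preincubated for 15 min at room temperature with NS5B (genotype 1a H77 or genotype 1b BK, 20-50 nM) in 20 mM Tris-Cl pH 7.4, 2 mM MnCl₂, 1 mM DTT, 1 mM EDTA and 60-125 µM GTP. Reactions were started with 20 µM CTP, 20 µM ATP, 1 µM ³H-UTP, 5 nM template RNA and RNase inhibitor, then run 2-4 h at room temperature.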

In order of rising IC50:
1. Cc1ccc(CNC2(CCC(C)(C)C)C(=O)C(C3=NS(=O)(=O)c4cc(NS(C)(=O)=O)ccc4N3)=C(O)c3ccccc32)cn1 (stereo not drawn)  14 nM
2. COc1ccccc1CNC1(CCC(C)(C)C)C(=O)C(C2=NS(=O)(=O)c3cc(NS(C)(=O)=O)ccc3N2)=C(O)c2ccccc21 (stereo not drawn)  15 nM
3. Cc1cccc(CNC2(CCC(C)(C)C)C(=O)C(C3=NS(=O)(=O)c4cc(NS(C)(=O)=O)ccc4N3)=C(O)c3ccccc32)n1 (stereo not drawn)  15 nM
4. CC(C)(C)CCC1(NCc2ccccc2N)C(=O)C(C2=NS(=O)(=O)c3cc(NS(C)(=O)=O)ccc3N2)=C(O)c2ccccc21 (stereo not drawn)  17 nM
5. Cc1cccc(C)c1CNC1(CCC(C)(C)C)C(=O)C(C2=NS(=O)(=O)c3cc(NS(C)(=O)=O)ccc3N2)=C(O)c2ccccc21 (stereo not drawn)  24 nM

Tested on: Hepatitis C virus
Assay: Antiviral activity against HCV1a H77 assessed as inhibition of viral replication by cell-based replicon assay
Type: functional, organism-based, Hepacivirus hominis
Settings: genotype 1a H77
Outline: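 Stable luciferase-reporter subgenomic replicon Huh-7 lines (1a H77; 1b Con1) were seeded at 5000 cells/well in DMEM with 5% FBS. The next day an eight-point half-log dilution series was added from DMSO stocks. After 3 days the cells were lysed, luciferin was added and luminescence was read. EC₅₀ came from percent inhibition of replication at each concentration.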

In order of rising EC50:
1. COc1ccccc1CNC1(CCC(C)(C)C)C(=O)C(C2=NS(=O)(=O)c3cc(NS(C)(=O)=O)ccc3N2)=C(O)c2ccccc21 (stereo not drawn)  6 nM
2. CC(C)(C)CCC1(NCc2ccccc2N)C(=O)C(C2=NS(=O)(=O)c3cc(NS(C)(=O)=O)ccc3N2)=C(O)c2ccccc21 (stereo not drawn)  8 nM
3. Cc1ccc(CNC2(CCC(C)(C)C)C(=O)C(C3=NS(=O)(=O)c4cc(NS(C)(=O)=O)ccc4N3)=C(O)c3ccccc32)cn1 (stereo not drawn)  11 nM
4. Cc1cccc(CNC2(CCC(C)(C)C)C(=O)C(C3=NS(=O)(=O)c4cc(NS(C)(=O)=O)ccc4N3)=C(O)c3ccccc32)n1 (stereo not drawn)  13 nM
5. Cc1cccc(C)c1CNC1(CCC(C)(C)C)C(=O)C(C2=NS(=O)(=O)c3cc(NS(C)(=O)=O)ccc3N2)=C(O)c2ccccc21 (stereo not drawn)  21 nM

Tested on: not listed separately
Assay: Cmax in Sprague-Dawley rat at 5 mg/kg, po
Type: ADME, organism-based
Set-up: dose 5 mg/kg, route oral
Settings: in vivo
Outline: as §1

In order of rising Cmax:
1. CC(C)(C)CCC1(NCc2ccccc2N)C(=O)C(C2=NS(=O)(=O)c3cc(NS(C)(=O)=O)ccc3N2)=C(O)c2ccccc21 (stereo not drawn)  80 ng/mL
2. Cc1cccc(CNC2(CCC(C)(C)C)C(=O)C(C3=NS(=O)(=O)c4cc(NS(C)(=O)=O)ccc4N3)=C(O)c3ccccc32)n1 (stereo not drawn)  150 ng/mL
3. COc1ccccc1CNC1(CCC(C)(C)C)C(=O)C(C2=NS(=O)(=O)c3cc(NS(C)(=O)=O)ccc3N2)=C(O)c2ccccc21 (stereo not drawn)  400 ng/mL
4. Cc1cccc(C)c1CNC1(CCC(C)(C)C)C(=O)C(C2=NS(=O)(=O)c3cc(NS(C)(=O)=O)ccc3N2)=C(O)c2ccccc21 (stereo not drawn)  460 ng/mL

Tested on: not listed separately
Assay: AUC (0 to infinity) in Sprague-Dawley rat at 5 mg/kg, po
Type: ADME, organism-based
Set-up: time infinity, dose 5 mg/kg, route oral
Settings: plasma
Outline: as §1

In order of falling AUC(0-inf):
1. Cc1cccc(C)c1CNC1(CCC(C)(C)C)C(=O)C(C2=NS(=O)(=O)c3cc(NS(C)(=O)=O)ccc3N2)=C(O)c2ccccc21 (stereo not drawn)  3500 ng·h/mL
2. COc1ccccc1CNC1(CCC(C)(C)C)C(=O)C(C2=NS(=O)(=O)c3cc(NS(C)(=O)=O)ccc3N2)=C(O)c2ccccc21 (stereo not drawn)  1600 ng·h/mL
3. Cc1cccc(CNC2(CCC(C)(C)C)C(=O)C(C3=NS(=O)(=O)c4cc(NS(C)(=O)=O)ccc4N3)=C(O)c3ccccc32)n1 (stereo not drawn)  1340 ng·h/mL
4. CC(C)(C)CCC1(NCc2ccccc2N)C(=O)C(C2=NS(=O)(=O)c3cc(NS(C)(=O)=O)ccc3N2)=C(O)c2ccccc21 (stereo not drawn)  410 ng·h/mL

Tested on: not listed separately
Assay: Oral bioavailability in Sprague-Dawley rat at 5 mg/kg
Type: ADME, organism-based
Settings: in vivo
Outline: as §1

In order of falling bioavailability:
1. Cc1cccc(C)c1CNC1(CCC(C)(C)C)C(=O)C(C2=NS(=O)(=O)c3cc(NS(C)(=O)=O)ccc3N2)=C(O)c2ccccc21 (stereo not drawn)  53.7%
2. COc1ccccc1CNC1(CCC(C)(C)C)C(=O)C(C2=NS(=O)(=O)c3cc(NS(C)(=O)=O)ccc3N2)=C(O)c2ccccc21 (stereo not drawn)  48%
3. Cc1cccc(CNC2(CCC(C)(C)C)C(=O)C(C3=NS(=O)(=O)c4cc(NS(C)(=O)=O)ccc4N3)=C(O)c3ccccc32)n1 (stereo not drawn)  33.8%
4. CC(C)(C)CCC1(NCc2ccccc2N)C(=O)C(C2=NS(=O)(=O)c3cc(NS(C)(=O)=O)ccc3N2)=C(O)c2ccccc21 (stereo not drawn)  8.9%
5. Cc1ccc(CNC2(CCC(C)(C)C)C(=O)C(C3=NS(=O)(=O)c4cc(NS(C)(=O)=O)ccc4N3)=C(O)c3ccccc32)cn1 (stereo not drawn)  0%

Tested on: not listed separately
Assay: Clearance in Sprague-Dawley rat at 5 mg/kg, iv
Type: ADME, organism-based
Set-up: dose 5 mg/kg, route intravenous
Settings: in vivo
Outline: as §1

In order of rising clearance:
1. Cc1cccc(C)c1CNC1(CCC(C)(C)C)C(=O)C(C2=NS(=O)(=O)c3cc(NS(C)(=O)=O)ccc3N2)=C(O)c2ccccc21 (stereo not drawn)  13 mL/min/kg
2. CC(C)(C)CCC1(NCc2ccccc2N)C(=O)C(C2=NS(=O)(=O)c3cc(NS(C)(=O)=O)ccc3N2)=C(O)c2ccccc21 (stereo not drawn)  20 mL/min/kg
3. COc1ccccc1CNC1(CCC(C)(C)C)C(=O)C(C2=NS(=O)(=O)c3cc(NS(C)(=O)=O)ccc3N2)=C(O)c2ccccc21 (stereo not drawn)  25 mL/min/kg
4. Cc1cccc(CNC2(CCC(C)(C)C)C(=O)C(C3=NS(=O)(=O)c4cc(NS(C)(=O)=O)ccc4N3)=C(O)c3ccccc32)n1 (stereo not drawn)  28.3 mL/min/kg
5. Cc1ccc(CNC2(CCC(C)(C)C)C(=O)C(C3=NS(=O)(=O)c4cc(NS(C)(=O)=O)ccc4N3)=C(O)c3ccccc32)cn1 (stereo not drawn)  98.3 mL/min/kg
